The values that follow come from paper PMC4627693 (Chemistry & biology, 2014).

Holding throughout (assay type): binding
The test system of assay [1] is c-Src-imine (c-Src-1 complex). The assay is described as follows: Thiol reaction with Src-imine. Put shortly:
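c-Src (4 μM) pre-labelled 15 min with dialdehyde crosslinker (20 μM) in 25 mM HEPES pH 6.5, not quenched. Imine adduct then treated with 2-methylbenzylmercaptan (50 μM–1 mM) or Cys peptide (25–400 μM). Products analysed by ESI LC-MS with deconvolution. Duplicate points, representative of three experiments, error shown as SEM.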

The next assay deals with c-Src-acrylamide (Gallus gallus, UniProt P00523). In words: Thiol reaction with Src-acrylamide, LC-MS. To be noted: 4 μM c-Src-acrylamide (crosslinker 2), 25 minutes, room temperature. Put shortly:
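Recombinant c-Src (4 μM final) was pre-labelled with 20 μM crosslinker in PBS pH 8 (0.025% DMSO final) for 15 min without quench. It was then reacted with 2-methylbenzylmercaptan (50 μM-1 mM) or Cys-containing peptide (25-400 μM) to give a dose-response. Products were read by LC-ESI-MS (C4 column, deconvoluted spectra). Data are duplicate points (SEM), from three separate experiments.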

In assay [2] the test system is c-Src. To be noted: peptide 74 μM, 4 μM c-Src, 20 μM crosslinker 2; three hour time course; LC-MS. An outline of the steps: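 c-Src (4 μM) in PBS pH 8 incubated with acrylate crosslinker (20 μM; DMSO 0.025% final) and biotinylated cysteine-containing quasi-substrate peptide (74 μM) over 3 h. Samples quenched with NaBH4 in cold MeOH and analysed by ESI LC-MS on a C4 column with deconvolution. Crosslinked product expressed as % of total c-Src.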

The test system of a further assay is recombinant c-Src. As to conditions: crosslinker 2 (20 μM), HCT-15 lysate. Put shortly: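 HCT-15 lysate diluted in reaction buffer to 2 mg/mL (500 μL), with MgCl2 and 4 pmol recombinant c-Src added. Crosslinker (20 μM) added for 10 min at room temperature, then biotinylated Cys peptide (5–40 μM final) for 25 min. Urea lysis buffer added, then streptavidin-agarose capture for 1 h at room temperature with shaking. Beads washed in 4M urea and boiled in reducing Laemmli buffer. Anti-Src western blot read by infrared imaging, giving % of a total-c-Src standard. Duplicates; two experiments.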

The subject of assay [3] is c-Src. To be noted: no adenine mimetic; 20 μM crosslinker, 4 μM c-Src, 25 mM HEPES pH 6.5; NaBH4 quench; LC-MS.

Where a SMILES comes first, the peptide text is derived from it. The star is where a group is joined. Biotin = O=C1N[C@H]2[C@H](CS[C@H]2CCCCC(=O)*)N1; AEEA = NCCOCCOCC(=O)O

With `Cc1ccccc1CS` [2-methylbenzylmercaptan, reference compound], the “product formation with c-Src-1 complex (Src-imine)” value in assay [1] (at high concentrations (50 μM-1 mM range), 4 μM c-Src-imine, 25 minutes, room temperature, LC-MS) was “significant product formation”. Also, the “crosslinked product formation with Src-acrylamide adduct” value on c-Src-acrylamide is on record as “much less efficient”.

`CC[C@H](C)[C@H](NC(=O)COCCOCCNC(=O)COCCOCCNC(=O)CCCC[C@@H]1SC[C@@H]2NC(=O)N[C@@H]21)C(=O)N[C@@H](CS)C(=O)NCC(=O)N[C@@H](CCC(=O)O)C(=O)N[C@@H](Cc1ccccc1)C(=O)N[C@@H](CCCNC(=N)N)C(=O)N[C@@H](CCCNC(=N)N)C(=O)N[C@@H](CCCNC(=N)N)C(N)=O` [Cys-Srctide] ({Biotin-AEEA-AEEA}-ICGEFRRR-NH2; C-terminus assumed): the “overall yield of the reaction with dialdehyde crosslinker 1” value in assay [1] (dialdehyde-based crosslinker (earlier strategy), LC/MS) is “below the limit of detection”. Also, the “crosslinked product formation with c-Src-1 complex” value in assay [1] (peptide concentrations exceeding 200 μM, 4 μM c-Src-imine, room temperature, LC-MS) is recorded as “no product formation was detected”. Besides, the “crosslinked product formation with Src-acrylamide adduct” value at c-Src-acrylamide is recorded as “significant crosslinked product”. Moreover, the “crosslinked product formation over time course (in words)” value in the assay with c-Src [2] is reported as “proceed to completion”. Moreover, the “c-Src captured at lowest peptide concentration” value in the assay with recombinant c-Src (5 μM peptide, 25 minutes) is reported as “roughly 1%”.

With `O=Cc1ccsc1C=O` [thiophene dialdehyde], the “product (adduct) formed with c-Src” value in the assay on c-Src [3] is “almost undetectable”.

As for Biotin-ZZRPRTSCF [Cys-Aktide], the “crosslinked product formation over time course (in words)” value with c-Src [2] is “reacted more slowly than Cys-Srctide, and did not reach completion”. The “c-Src captured at lowest peptide concentration (in words)” value in the assay with recombinant c-Src (5 μM peptide, 25 minutes) was “not captured at a detectable level”. For the same molecule, in the assay on recombinant c-Src (40 μM peptide), the “percentage of c-Src recovered vs negative control” value is “significantly above the negative control”. The “yield of c-Src compared with Cys-Srctide” value in the assay with recombinant c-Src (25 minutes) is recorded as “less than that of Cys-Srctide”.

For Biotin-ZZRRADDCDDDD [Cys-CK2tide], the “crosslinked product (percentage of total c-Src)” value with c-Src [2] was “less than 10%”.
